In ChEMBL document CHEMBL6078622, “Enhancing outer membrane permeability of tetracycline antibiotics in P. aeruginosa using TOB-CIP conjugates” (RSC Med Chem, 2024):
The source made the active and inactive calls. No cut-off for these calls is given here.

Key:
[1] = tested on: Pseudomonas aeruginosa; test: Antibacterial activity against Pseudomonas aeruginosa PA100036 assessed as tigecycline MIC by CLSI based broth-microdilution method; assay type: functional
[2] = tested on: Pseudomonas aeruginosa; test: Synergistic antibacterial activity against Pseudomonas aeruginosa PA262 in presence of eravacycline by checkerboard assay; assay type: functional
[3] = tested on: Pseudomonas aeruginosa; test: Antibacterial activity against Pseudomonas aeruginosa PA264 assessed as minocycline MIC by CLSI based broth-microdilution method; assay type: functional
[4] = tested on: Pseudomonas aeruginosa; test: Synergistic antibacterial activity against Pseudomonas aeruginosa PA200 assessed as fractional inhibitory concentration index in presence of eravacycline by checkerboard assay; assay type: functional
[5] = tested on: HEK293; test: Cytotoxicity against HEK293 cells assessed as reduction in cell viability at 162 uM; assay type: toxicity, cell-based; conditions: human, hek293, 162 µM
[6] = tested on: Pseudomonas aeruginosa; test: Antibacterial activity against Pseudomonas aeruginosa PA200 assessed as minocycline MIC by CLSI based broth-microdilution method; assay type: functional
[7] = tested on: Pseudomonas aeruginosa; test: Antibacterial activity against Pseudomonas aeruginosa PAO1 assessed as inhibition of bacterial growth by measuring fold change in MIC in presence of 5 % fetal bovine serum by CLSI protocol based assay; assay type: functional
[8] = tested on: Pseudomonas aeruginosa; test: Antibacterial activity against Pseudomonas aeruginosa PA259 assessed as increase in bacterial load in presence of eravacycline by time kill assay; assay type: functional, organism-based
[9] = tested on: Pseudomonas aeruginosa; test: Antibacterial activity against Pseudomonas aeruginosa PA100036 assessed as inhibition of visible bacterial growth by CLSI based broth-microdilution method; assay type: functional
[10] = tested on: Pseudomonas aeruginosa; test: Antibacterial activity against Pseudomonas aeruginosa PAO1 assessed as inhibition of bacterial growth by measuring fold change in MIC in presence of 50 % fetal bovine serum by CLSI protocol based assay; assay type: functional
[11] = tested on: Pseudomonas aeruginosa; test: Synergistic antibacterial activity against Pseudomonas aeruginosa PA264 in presence of tigecycline by checkerboard assay; assay type: functional
[12] = tested on: Pseudomonas aeruginosa; test: Synergistic antibacterial activity against Pseudomonas aeruginosa PA114228 assessed as fold change in doxycycline MIC by CLSI based broth-microdilution method relative to doxycycline alone; assay type: functional
[13] = tested on: Pseudomonas aeruginosa; test: Antibacterial activity against Pseudomonas aeruginosa PA262 assessed as minocycline MIC by CLSI based broth-microdilution method; assay type: functional
[14] = tested on: Pseudomonas aeruginosa; test: Antibacterial activity against Pseudomonas aeruginosa PA259 assessed as doxycycline MIC by CLSI based broth-microdilution method; assay type: functional
[15] = tested on: Pseudomonas aeruginosa; test: Antibacterial activity against Pseudomonas aeruginosa PA262 assessed as tigecycline MIC by CLSI based broth-microdilution method; assay type: functional
[16] = tested on: Pseudomonas aeruginosa; test: Synergistic antibacterial activity against Pseudomonas aeruginosa PA101243 assessed as fold change in eravacycline MIC by CLSI based broth-microdilution method relative to eravacycline alone; assay type: functional
[17] = tested on: Pseudomonas aeruginosa; test: Synergistic antibacterial activity against Pseudomonas aeruginosa PA100036 assessed as fractional inhibitory concentration index in presence of minocycline by checkerboard assay; assay type: functional
[18] = tested on: Pseudomonas aeruginosa; test: Synergistic antibacterial activity against Pseudomonas aeruginosa PA200 in presence of tigecycline by checkerboard assay; assay type: functional
[19] = tested on: Pseudomonas aeruginosa; test: Antibacterial activity against Pseudomonas aeruginosa PAO1 assessed as inhibition of visible bacterial growth by CLSI based broth-microdilution method; assay type: functional
[20] = tested on: Pseudomonas aeruginosa; test: Synergistic antibacterial activity against Pseudomonas aeruginosa PA095 in presence of eravacycline by checkerboard assay; assay type: functional
[21] = tested on: Pseudomonas aeruginosa; test: Synergistic antibacterial activity against Pseudomonas aeruginosa PA114228 assessed as fractional inhibitory concentration index in presence of eravacycline by checkerboard assay; assay type: functional
[22] = tested on: Escherichia; test: Synergistic antibacterial activity against Escherichia 94474 assessed as fold change in minocycline MIC by CLSI based broth-microdilution method relative to minocycline alone; assay type: functional
Summary of the method: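 Checkerboard combination assay against E. coli EC107115 (MDR) and EC94474 (colistin-resistant), run in biological duplicates; the fold change is the tetracycline MIC in combination relative to its MIC alone.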

[23] = tested on: Pseudomonas aeruginosa; test: Synergistic antibacterial activity against Pseudomonas aeruginosa PA095 assessed as fractional inhibitory concentration index in presence of tigecycline by checkerboard assay; assay type: functional
[24] = tested on: Pseudomonas aeruginosa; test: Synergistic antibacterial activity against Pseudomonas aeruginosa PA259 in presence of doxycycline by checkerboard assay; assay type: functional
[25] = tested on: HepG2; test: Cytotoxicity against human HepG2 cells assessed as reduction in cell viability at 400 uM; assay type: functional, cell-based
[26] = tested on: Pseudomonas aeruginosa; test: Synergistic antibacterial activity against Pseudomonas aeruginosa PA262 assessed as fractional inhibitory concentration index in presence of tigecycline by checkerboard assay; assay type: functional
[27] = tested on: Pseudomonas aeruginosa; test: Synergistic antibacterial activity against Pseudomonas aeruginosa PA101243 assessed as fractional inhibitory concentration index in presence of doxycycline by checkerboard assay; assay type: functional
[28] = tested on: Pseudomonas aeruginosa; test: Antibacterial activity against Pseudomonas aeruginosa PA259 assessed as reduction in bacterial load by time kill assay; assay type: functional, organism-based
[29] = tested on: Pseudomonas aeruginosa; test: Antibacterial activity against Pseudomonas aeruginosa PA264 assessed as increase in bacterial load incubated for 2 hrs in presence of eravacycline by time kill assay; assay type: functional, organism-based
[30] = tested on: HEK293; test: Cytotoxicity against HEK293 cells assessed as reduction in cell viability at 7 uM; assay type: toxicity, cell-based; conditions: human, hek293, 7 µM
[31] = tested on: Pseudomonas aeruginosa; test: Synergistic antibacterial activity against Pseudomonas aeruginosa PA100036 assessed as fractional inhibitory concentration index in presence of eravacycline by checkerboard assay; assay type: functional
[32] = tested on: Pseudomonas aeruginosa; test: Synergistic antibacterial activity against Pseudomonas aeruginosa PA264 assessed as fractional inhibitory concentration index in presence of eravacycline by checkerboard assay; assay type: functional
[33] = tested on: Pseudomonas aeruginosa; test: Synergistic antibacterial activity against Pseudomonas aeruginosa PA264 assessed as fold change in tigecycline MIC by CLSI based broth-microdilution method relative to tigecycline alone; assay type: functional
[34] = tested on: Pseudomonas aeruginosa; test: Antibacterial activity against Pseudomonas aeruginosa PA259 assessed as eravacycline MIC by CLSI based broth-microdilution method; assay type: functional
[35] = tested on: Pseudomonas aeruginosa; test: Synergistic antibacterial activity against Pseudomonas aeruginosa PA101243 in presence of tigecycline by checkerboard assay; assay type: functional
[36] = tested on: Pseudomonas aeruginosa; test: Synergistic antibacterial activity against Pseudomonas aeruginosa PA264 assessed as fractional inhibitory concentration index in presence of tigecycline by checkerboard assay; assay type: functional
[37] = tested on: Pseudomonas aeruginosa; test: Synergistic antibacterial activity against Pseudomonas aeruginosa PA095 in presence of tigecycline by checkerboard assay; assay type: functional
[38] = tested on: Pseudomonas aeruginosa; test: Antibacterial activity against Pseudomonas aeruginosa PA114228 assessed as inhibition of visible bacterial growth by CLSI based broth-microdilution method; assay type: functional
[39] = tested on: Pseudomonas aeruginosa; test: Synergistic antibacterial activity against Pseudomonas aeruginosa PA200 assessed as fold change in eravacycline MIC by CLSI based broth-microdilution method relative to eravacycline alone; assay type: functional
[40] = tested on: Escherichia coli; test: Antibacterial activity against Escherichia coli ATCC 25922 assessed as inhibition of visible bacterial growth by CLSI based broth-microdilution method; assay type: functional
[41] = tested on: Pseudomonas aeruginosa; test: Antibacterial activity against Pseudomonas aeruginosa PA262 assessed as doxycycline MIC by CLSI based broth-microdilution method; assay type: functional
[42] = tested on: Pseudomonas aeruginosa; test: Synergistic antibacterial activity against Pseudomonas aeruginosa PA259 assessed as fold change in tigecycline MIC by CLSI based broth-microdilution method relative to tigecycline alone; assay type: functional
[43] = tested on: Pseudomonas aeruginosa; test: Antibacterial activity against Pseudomonas aeruginosa PA259 assessed as tigecycline MIC by CLSI based broth-microdilution method; assay type: functional
[44] = tested on: Pseudomonas aeruginosa; test: Antibacterial activity against Pseudomonas aeruginosa PA200 assessed as tigecycline MIC by CLSI based broth-microdilution method; assay type: functional
[45] = tested on: Pseudomonas aeruginosa; test: Synergistic antibacterial activity against Pseudomonas aeruginosa PA101243 assessed as fold change in doxycycline MIC by CLSI based broth-microdilution method relative to doxycycline alone; assay type: functional

MIC [1]: 0.5 µg/mL
MIC [2]: 8 µg/mL
MIC [3]: 0.5 µg/mL
MIC [6]: 1 µg/mL
MIC [9]: > 128 µg/mL
MIC [11]: 8 µg/mL
MIC [13]: 2 µg/mL
MIC [14]: 0.5 µg/mL
MIC [15]: 2 µg/mL
MIC [18]: 8 µg/mL
MIC [19]: > 128 µg/mL
MIC [20]: 2 µg/mL
MIC [24]: 8 µg/mL
MIC [34]: 0.062 µg/mL
MIC [35]: 8 µg/mL
MIC [37]: 2 µg/mL
MIC [38]: > 128 µg/mL
MIC [40]: > 128 µg/mL
MIC [41]: 8 µg/mL
MIC [43]: 0.5 µg/mL
MIC [44]: 0.25 µg/mL
Structure (SMILES): Cl.Cl.Cl.Cl.Cl.Cl.NC[C@H]1O[C@H](O[C@H]2[C@H](OCCCCCCCCCCCCNC(=O)c3cn(C4CC4)c4cc(N5CCNCC5)c(F)cc4c3=O)[C@@H](O[C@H]3O[C@H](CO)[C@@H](O)[C@H](N)[C@H]3O)[C@H](N)C[C@@H]2N)[C@H](N)C[C@@H]1O
fractional inhibitory concentration index (FICI) [4]: 0.156
Activity [5]: 60%
fold change (FC) [7]: >128
Activity [8]: Active
fold change (FC) [10]: 1
fold change (FC) [12]: 128
fold change (FC) [16]: 4
fractional inhibitory concentration index (FICI) [17]: 0.015
fractional inhibitory concentration index (FICI) [21]: 0.5
fold change (FC) [22]: 8
fractional inhibitory concentration index (FICI) [23]: 0.265
Activity [25]: Active
fractional inhibitory concentration index (FICI) [26]: 0.008
fractional inhibitory concentration index (FICI) [27]: 0.25
AC30 [28]: Active
Activity [29]: Active
Activity [30]: Non-toxic
fractional inhibitory concentration index (FICI) [31]: 0.008
fractional inhibitory concentration index (FICI) [32]: 0.008
fold change (FC) [33]: 32
fractional inhibitory concentration index (FICI) [36]: 0.004
fold change (FC) [39]: 128
fold change (FC) [42]: 128
fold change (FC) [45]: 2
